Calls of active or inactive are those of the source. The calls are words filed in the database; no cut-off is given here.
Legend:
[1] = biological target: T1, C-C chemokine receptor type 1 (Homo sapiens, UniProt P32246); test: Displacement of [125I]MIP-1-alpha from human recombinant CCR1 expressed in HEK293 cells; format: cell-based
T1 sequence (P32246 whole entry): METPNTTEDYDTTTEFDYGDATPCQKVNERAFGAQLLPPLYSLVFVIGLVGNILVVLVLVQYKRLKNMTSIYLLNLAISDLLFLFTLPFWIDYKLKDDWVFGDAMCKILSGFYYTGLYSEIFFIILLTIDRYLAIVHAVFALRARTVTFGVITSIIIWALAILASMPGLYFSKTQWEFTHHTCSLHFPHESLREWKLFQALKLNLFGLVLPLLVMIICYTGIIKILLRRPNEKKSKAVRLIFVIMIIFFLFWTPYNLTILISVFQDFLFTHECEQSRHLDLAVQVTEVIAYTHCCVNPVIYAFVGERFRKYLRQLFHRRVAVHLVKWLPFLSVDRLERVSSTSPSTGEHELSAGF
Procedure, shortened: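 Scintillation proximity binding in 384-well format. Membranes (50 µg/mL) were mixed with SPA beads (10 mg/mL) in buffer of 130 mM NaCl, 5 mM KCl, 1 mM MnCl₂, 50 mM Tris HCl pH 7.4 and 0.1% BSA. Varied compound concentrations added with [¹²⁵I]MIP-1α at 0.1 nM final. Plates spun, incubated 4 h, then counted.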

[2] = Metabolic stability in rat liver microsomes assessed as compound remaining at 1 uM after 30 mins by LC/MS; format: ADME, Microsome; conditions: read-out: Stability
Procedure, shortened: (§1)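 Compound at 1 µM incubated with rat or human liver microsomes (300 nM cytochrome P450) in phosphate buffer pH 7.4 with 1 mM NADPH for 30 min at 37 °C. Stopped with acetonitrile and centrifuged. Percent remaining at 30 min determined by LC/MS.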

[3] = Metabolic stability in human liver microsomes assessed as compound remaining at 1 uM after 30 mins by LC/MS; format: ADME, Microsome; conditions: read-out: Stability; procedure, shortened: as §1
[4] = (§2) AUC(0 to infinity) in Sprague-Dawley rat at 5 mg/kg, po; format: ADME, organism-based, Plasma; parameters: time infinity, dose 5 mg/kg, route oral; conditions: Sprague-Dawley, plasma
Procedure, shortened: (§3)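 Male Sprague-Dawley rats, three to four per compound, given 5 mg/kg by oral gavage in 0.5% methyl cellulose, either singly or in a cassette. Serial blood drawn from an indwelling arterial cannula up to 6 or 24 h. Plasma proteins precipitated, and parent compound quantified by LC/MS/MS.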

[5] = Cmax in Sprague-Dawley rat at 5 mg/kg, po; format: ADME, organism-based; parameters: dose 5 mg/kg, route oral; conditions: in vivo; procedure, shortened: as §3
[6] = AUC(0 to 6 hrs) in Sprague-Dawley rat at 5 mg/kg, po; format: ADME, organism-based; parameters: time < 6 hr, dose 5 mg/kg, route oral; conditions: plasma; procedure, shortened: as §3
Rattus norvegicus = test: as §2; format: ADME, organism-based, Plasma; parameters: time infinity, dose 5 mg/kg, route oral; conditions: in vivo; procedure, shortened: as §3
[7] = Oral bioavailability in Sprague-Dawley rat at 5 mg/kg; format: ADME, organism-based; conditions: in vivo
Procedure, shortened: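 Oral dosing was 5 mg/kg by gavage in 0.5% methyl cellulose to male Sprague-Dawley rats (three to four), with a 1 mg/kg intravenous dose via indwelling catheter for comparison. Serial arterial-cannula blood sampling. Parent compound in protein-precipitated plasma measured by LC/MS/MS.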

[8] = Half life in Sprague-Dawley rat at 5 mg/kg, po; format: ADME, organism-based; parameters: dose 5 mg/kg, route oral; conditions: in vivo; procedure, shortened: as §3
[9] = biological target: T2, C-C chemokine receptor type 4 (Homo sapiens) (UniProt P51679); test: Inhibition of CCR4
T2 sequence (whole entry): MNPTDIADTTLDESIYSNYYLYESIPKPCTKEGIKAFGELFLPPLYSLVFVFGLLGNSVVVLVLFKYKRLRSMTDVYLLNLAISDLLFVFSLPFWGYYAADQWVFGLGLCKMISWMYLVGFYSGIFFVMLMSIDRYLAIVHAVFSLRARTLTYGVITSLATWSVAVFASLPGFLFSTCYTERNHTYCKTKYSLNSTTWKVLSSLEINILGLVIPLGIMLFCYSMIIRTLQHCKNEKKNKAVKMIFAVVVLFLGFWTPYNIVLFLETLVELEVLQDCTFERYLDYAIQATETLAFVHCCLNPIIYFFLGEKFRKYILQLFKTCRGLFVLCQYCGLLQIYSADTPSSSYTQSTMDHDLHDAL

[10] = biological target: C-C chemokine receptor type 2 (Homo sapiens) (UniProt P41597); test: Inhibition of CCR2b
[11] = biological target: C-C chemokine receptor type 5 (Homo sapiens) (UniProt P51681); test: Inhibition of CCR5
[12] = biological target: T3, C-X-C chemokine receptor type 1 (Homo sapiens) (UniProt P25024); test: Inhibition of CXCR1
T3 sequence (whole entry): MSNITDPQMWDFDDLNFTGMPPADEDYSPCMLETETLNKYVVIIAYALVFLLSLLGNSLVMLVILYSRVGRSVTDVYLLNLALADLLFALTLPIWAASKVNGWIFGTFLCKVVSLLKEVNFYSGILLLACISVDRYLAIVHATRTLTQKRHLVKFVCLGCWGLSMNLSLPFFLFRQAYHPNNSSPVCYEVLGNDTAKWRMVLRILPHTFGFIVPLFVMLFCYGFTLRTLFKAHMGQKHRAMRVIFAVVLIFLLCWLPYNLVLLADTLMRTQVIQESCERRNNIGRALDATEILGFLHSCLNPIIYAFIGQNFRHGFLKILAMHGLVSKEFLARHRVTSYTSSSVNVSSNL

[13] = biological target: T4, C-X-C chemokine receptor type 2 (Homo sapiens) (UniProt P25025); test: Inhibition of CXCR2
T4 sequence (whole entry): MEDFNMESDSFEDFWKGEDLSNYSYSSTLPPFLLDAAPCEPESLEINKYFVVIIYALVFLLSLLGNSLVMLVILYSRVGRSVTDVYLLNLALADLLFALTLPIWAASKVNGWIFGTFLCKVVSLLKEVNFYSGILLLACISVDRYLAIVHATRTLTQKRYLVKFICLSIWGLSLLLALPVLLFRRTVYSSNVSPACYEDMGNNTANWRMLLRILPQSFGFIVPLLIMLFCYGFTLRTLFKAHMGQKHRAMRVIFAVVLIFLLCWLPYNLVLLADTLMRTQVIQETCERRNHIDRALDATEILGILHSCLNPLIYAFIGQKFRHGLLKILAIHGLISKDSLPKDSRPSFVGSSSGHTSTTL

[14] = biological target: T5, CX3C chemokine receptor 1 (Homo sapiens) (UniProt P49238); test: Inhibition of CX3CR1
T5 sequence (whole entry): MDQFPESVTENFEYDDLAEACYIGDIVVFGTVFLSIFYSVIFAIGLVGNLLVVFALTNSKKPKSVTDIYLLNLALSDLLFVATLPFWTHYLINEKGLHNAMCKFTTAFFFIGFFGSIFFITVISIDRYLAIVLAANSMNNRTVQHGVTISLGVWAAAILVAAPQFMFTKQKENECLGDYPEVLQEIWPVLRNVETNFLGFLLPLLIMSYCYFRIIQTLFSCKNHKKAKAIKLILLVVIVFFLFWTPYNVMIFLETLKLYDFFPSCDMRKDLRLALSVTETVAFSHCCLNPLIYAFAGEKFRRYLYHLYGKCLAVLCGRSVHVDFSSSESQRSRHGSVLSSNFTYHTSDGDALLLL

C-C chemokine receptor type 5 (Homo sapiens), sequence (P51681 whole entry, looked up): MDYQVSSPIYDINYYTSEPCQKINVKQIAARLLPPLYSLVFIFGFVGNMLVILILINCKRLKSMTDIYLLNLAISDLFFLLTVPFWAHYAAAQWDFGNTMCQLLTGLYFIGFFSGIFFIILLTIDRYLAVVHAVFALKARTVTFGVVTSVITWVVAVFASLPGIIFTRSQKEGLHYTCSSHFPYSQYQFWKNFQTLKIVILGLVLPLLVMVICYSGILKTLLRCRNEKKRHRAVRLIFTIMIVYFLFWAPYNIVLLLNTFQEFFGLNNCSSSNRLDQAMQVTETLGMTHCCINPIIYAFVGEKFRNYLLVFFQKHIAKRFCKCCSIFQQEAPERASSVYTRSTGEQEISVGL
C-C chemokine receptor type 2 (Homo sapiens), sequence (P41597 whole entry, looked up): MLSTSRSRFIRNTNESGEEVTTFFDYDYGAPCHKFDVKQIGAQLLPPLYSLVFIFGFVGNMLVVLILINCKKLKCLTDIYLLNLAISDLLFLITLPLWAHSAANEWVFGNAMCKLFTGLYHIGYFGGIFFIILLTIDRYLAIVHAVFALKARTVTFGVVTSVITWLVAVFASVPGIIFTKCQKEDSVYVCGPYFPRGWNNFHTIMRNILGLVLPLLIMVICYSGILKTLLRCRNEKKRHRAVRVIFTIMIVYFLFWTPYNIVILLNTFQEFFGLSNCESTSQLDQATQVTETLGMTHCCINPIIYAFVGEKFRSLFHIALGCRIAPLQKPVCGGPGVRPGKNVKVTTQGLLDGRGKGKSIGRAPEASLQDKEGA

Row | SMILES | IC50 [1] | further results
1 | O=C([C@H]1CCCN1C(=O)Nc1ccc(Cl)cc1)N(CCO)Cc1ccccc1Cl | 43 µM | –
2 | O=C([C@H]1CCCN1C(=O)Nc1ccc(Cl)cc1)N(CCO)Cc1cccc(Cl)c1 | > 100 µM | –
3 | COc1ccc(NC(=O)N2CCC[C@@H]2C(=O)N(C)Cc2ccc(Cl)cc2)cc1 | 0.29 µM | –
4 | Cc1cc(CN(C)C(=O)[C@H]2CCCN2C(=O)Nc2ccc(Cl)cc2)ccc1Cl | 4 µM | –
5 | Cc1cc(C(F)(F)F)cc(C)c1NC(=O)N1CCC[C@@H]1C(=O)N(C)Cc1ccc(Cl)cc1 | 0.011 µM | remaining at 0.5 h, 1 µM [2]: 84%; remaining at 0.5 h, 1 µM [3]: 74%; AUC(0-inf) [4]: 0.611 µg·h/mL; Cmax [5]: 0.195 µg/mL
6 | Cc1cc(C(F)(F)F)ccc1NC(=O)N1CCC[C@@H]1C(=O)N(C)Cc1ccc(Cl)cc1 | 0.05 µM | remaining at 0.5 h, 1 µM [2]: 81%; remaining at 0.5 h, 1 µM [3]: 58%; AUC(0-t) at 6 h [6]: 2.59 µg·h/mL; Cmax [5]: 0.699 µg/mL
7 | CN(Cc1ccc(Cl)cc1)C(=O)[C@H]1CCCN1C(=O)Nc1ccc(C(F)(F)F)cc1Cl | 0.12 µM | remaining at 0.5 h, 1 µM [2]: 68%; remaining at 0.5 h, 1 µM [3]: 73%; AUC(0-t) at 6 h [6]: 2.06 µg·h/mL; Cmax [5]: 0.437 µg/mL
8 | CN(Cc1ccc(C(F)(F)F)cc1)C(=O)[C@H]1CCCN1C(=O)Nc1ccc(Cl)cc1 | > 100 µM | –
9 | CN(Cc1ccc(Cl)cc1)C(=O)C1CCCCN1C(=O)Nc1ccc(C(F)(F)F)cc1 (stereo unspecified) | > 28 µM | –
10 | CN(Cc1ccc(Cl)cc1)C(=O)[C@H]1CCN1C(=O)Nc1ccc(C(F)(F)F)cc1 | > 100 µM | –
11 | Cc1cc(Cl)ccc1CN(C)C(=O)[C@H]1CCCN1C(=O)Nc1ccc(Cl)cc1 | > 100 µM | –
12 | CN(Cc1ccc(Cl)cc1)C(=O)[C@H]1CCCN1C(=O)Nc1cccc(C(F)(F)F)c1 | 2.95 µM | –
13 | CN(Cc1ccc(Cl)cc1)C(=O)[C@H]1CCCN1C(=O)Nc1ccc(C(F)(F)F)cc1F | 0.023 µM | remaining at 0.5 h, 1 µM [2]: 76%; remaining at 0.5 h, 1 µM [3]: 93%; AUC(0-t) at 6 h [6]: 1.24 µg·h/mL; Cmax [5]: 0.291 µg/mL
14 | CN(Cc1ccc(Cl)cc1)C(=O)[C@@H]1CCCN1C(=O)Nc1ccc(C(F)(F)F)cc1 | > 28 µM | –
15 | CN(Cc1ccc(Cl)cc1)C(=O)[C@H]1CCCN1C(=O)Nc1ccc(C(F)(F)F)cc1 | 0.14 µM | remaining at 0.5 h, 1 µM [2]: 74%; remaining at 0.5 h, 1 µM [3]: 78%; AUC (Rattus norvegicus): 9.39 µg·h/mL; Cmax [5]: 0.834 µg/mL; bioavailability [7]: 45%; half-life [8]: 4.4 h; Activity [9]: inactive; Activity [10]: inactive; Activity [11]: inactive; Activity [12]: inactive; Activity [13]: inactive; Activity [14]: inactive

The next lines start with results.

Row | IC50 [1] | SMILES | further results
16 | 4.7 µM | CC(c1ccc(Cl)cc1)N(C)C(=O)[C@H]1CCCN1C(=O)Nc1ccc(Cl)cc1 (stereo partly specified) | –
17 | 0.68 µM | Cc1ccc(NC(=O)N2CCC[C@@H]2C(=O)N(C)Cc2ccc(Cl)cc2)cc1 | –
18 | 0.72 µM | CN(Cc1ccc(Cl)cc1)C(=O)[C@H]1CCCN1C(=O)Nc1ccc(C#N)cc1 | –
19 | > 75 µM | O=C(NCc1ccc(Cl)cc1)[C@H]1CCCN1C(=O)Nc1ccc(Cl)cc1 | –
20 | > 13 µM | CN(Cc1ccc(C#N)cc1)C(=O)[C@H]1CCCN1C(=O)Nc1ccc(Cl)cc1 | –
21 | 3.6 µM | CCCN(Cc1ccc(Cl)cc1)C(=O)[C@H]1CCCN1C(=O)Nc1ccc(Cl)cc1 | –
22 | 1.3 µM | CN(Cc1ccc(F)cc1)C(=O)[C@H]1CCCN1C(=O)Nc1ccc(Cl)cc1 | –
23 | 5.7 µM | Cc1ccc(CN(C)C(=O)[C@H]2CCCN2C(=O)Nc2ccc(Cl)cc2)cc1 | –
24 | 0.54 µM | O=C([C@H]1CCCN1C(=O)Nc1ccc(Cl)cc1)N(CCO)Cc1ccc(Cl)cc1 | –
25 | 0.7 µM | CN(Cc1ccc(Cl)cc1)C(=O)[C@H]1CCCN1C(=O)Nc1ccc(F)cc1 | –
26 | > 77 µM | COc1ccc(CN(C)C(=O)[C@H]2CCCN2C(=O)Nc2ccc(Cl)cc2)cc1 | –
27 | 0.27 µM | CN(Cc1ccc(Cl)cc1)C(=O)[C@H]1CCCN1C(=O)Nc1ccc(Cl)cc1 | –
28 | 0.27 µM | CCN(Cc1ccc(Cl)cc1)C(=O)[C@H]1CCCN1C(=O)Nc1ccc(Cl)cc1 | –
